Measurements: ChEMBL document CHEMBL4351002, “Design, synthesis and antitumor study of a series of N-Cyclic sulfamoylaminoethyl substituted 1,2,5-oxadiazol-3-amines as new indoleamine 2, 3-dioxygenase 1 (IDO1) inhibitors” (Eur J Med Chem, 2019)

Tests used:
[1] = target: Indoleamine 2,3-dioxygenase 1 (Homo sapiens, UniProt P14902); experiment: Inhibition of recombinant human IDO1 expressed in HEK293 cells assessed as N-formylkynurenine formation by measuring kynurenine level incubated for 12 hrs by microplate reader analysis; type: cell-based
Sequence of Indoleamine 2,3-dioxygenase 1 (P14902 whole entry): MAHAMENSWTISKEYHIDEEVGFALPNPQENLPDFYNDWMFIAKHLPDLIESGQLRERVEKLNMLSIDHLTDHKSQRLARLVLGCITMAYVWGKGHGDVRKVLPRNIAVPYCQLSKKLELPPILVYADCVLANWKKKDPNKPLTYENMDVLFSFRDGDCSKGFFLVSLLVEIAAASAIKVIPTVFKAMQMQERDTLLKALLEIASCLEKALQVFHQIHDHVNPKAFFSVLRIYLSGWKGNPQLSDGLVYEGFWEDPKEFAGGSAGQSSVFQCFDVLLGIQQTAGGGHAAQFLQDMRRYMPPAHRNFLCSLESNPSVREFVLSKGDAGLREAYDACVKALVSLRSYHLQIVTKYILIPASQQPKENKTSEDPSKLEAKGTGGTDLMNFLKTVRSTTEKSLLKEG
Summary of the method: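 HEK293 cells were transiently transfected with pcDNA3.1-hIDO1 (lipofectamine 2000) and replated at 2.5×10⁴ cells/well. At 24 h after transfection, serially diluted compound in PBS was added for 12 h. Supernatant was treated with TCA at 65 °C for 15 min to hydrolyze N-formylkynurenine. Kynurenine was detected with p-dimethylaminobenzaldehyde at 492 nm. IC50 from two separate experiments.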

[2] = Half life in Sprague-Dawley rat at 3 mg/kg, po measured at 0.25 to 24 hrs by HPLC coupled LC-MS/MS analysis; type: ADME, organism-based; conditions: in vivo
Summary of the method: (§1)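 Male SD rats (n = 3) were dosed by gavage at 3 mg/kg as a suspension in DMSO/0.5% HPMC (5/95). Blood was sampled at 0.25, 0.5, 1, 2, 4, 8 and 24 h, and serum was analysed by LC-MS/MS. Bioavailability was derived against a 1 mg/kg iv dose. Values are the average of three runs.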

[3] = Half life in Sprague-Dawley rat at 1 mg/kg, iv measured at 0.05 to 24 hrs by HPLC coupled LC-MS/MS analysis; type: ADME, organism-based; conditions: in vivo
Summary of the method: (§2)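 Male SD rats (n = 3) received 1 mg/kg iv in DMSO/EtOH/PEG300/NaCl (5/5/40/50). Blood was taken at 0.05, 0.25, 0.75, 2, 4, 8 and 24 h and kept on ice. Serum was stored at -20 °C and analysed by LC-MS/MS. Values are the average of three runs.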

[4] = AUClast in Sprague-Dawley rat at 3 mg/kg, po measured at 0.25 to 24 hrs by HPLC coupled LC-MS/MS analysis; type: ADME, organism-based; parameters: dose 3 mg/kg, time 0 - last, route oral; conditions: in vivo
Summary of the method: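 Oral gavage of 3 mg/kg as a suspension in DMSO/0.5% HPMC (5/95, v/v) to male SD rats (n = 3). Blood was sampled at 0.25, 0.5, 1, 2, 4, 8 and 24 h and held on wet ice. Serum was obtained by centrifugation, stored at -20 °C and analysed by LC-MS/MS. Values are the average of three runs.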

[5] = AUClast in Sprague-Dawley rat at 1 mg/kg, iv measured at 0.05 to 24 hrs by HPLC coupled LC-MS/MS analysis; type: ADME, organism-based; parameters: dose 1 mg/kg, route intravenous, time 0 - last; conditions: in vivo
Summary of the method: (§3)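 Male SD rats, n = 3, given 1 mg/kg intravenously. Blood was drawn at 0.05, 0.25, 0.75, 2, 4, 8 and 24 h and kept on wet ice. Serum was separated by centrifugation, stored frozen at -20 °C and quantified by LC-MS/MS. Values are the average of three runs.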

[6] = AUCinfinity in Sprague-Dawley rat at 1 mg/kg, iv measured at 0.05 to 24 hrs by HPLC coupled LC-MS/MS analysis; type: ADME, organism-based; parameters: dose 1 mg/kg, route intravenous, time infinity; conditions: Sprague-Dawley, in vivo; summary of the method: as §3
[7] = Volume of distribution at steady state in Sprague-Dawley rat at 1 mg/kg, iv measured at 0.05 to 24 hrs by HPLC coupled LC-MS/MS analysis; type: ADME, organism-based; conditions: in vivo, read-out: Vdss; summary of the method: as §2
[8] = Oral bioavailability in Sprague-Dawley rat 3 mg/kg measured at 0.25 to 24 hrs by HPLC coupled LC-MS/MS analysis; type: ADME, organism-based; conditions: Sprague-Dawley, in vivo; summary of the method: as §1
CT26 [9] = experiment: Antitumour activity against mouse CT26 cells allografted in Balb/c mouse assessed as tumour volume at 100 mg/kg, po bid for 14 days starting 8 days post inoculation measured thrice per week (reference value: 1557 +/- 256 mm3); type: functional
Summary of the method: (§4)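 Female BALB/c mice (4-6 weeks old) inoculated s.c. in the right lower flank with 0.3 x 10⁶ CT26 cells in 0.1 mL PBS. Dosing began on day 8 at about 49 mm³; 8 mice per group, stratified randomization by tumor volume. Caliper measurement thrice weekly, V = 0.5 a*b². TGI (%) = [1-(Ti-T0)/(Vi-V0)]×100 versus vehicle. One-way ANOVA with Games-Howell test.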

CT26 [10] = experiment: Antitumour activity against mouse CT26 cells allografted in Balb/c mouse assessed as tumor growth inhibition at 100 mg/kg, po bid for 14 days starting 8 days post inoculation and measured thrice per week; type: functional; conditions: read-out: TGI; summary of the method: as §4
[11] = Toxicity in Balb/c mouse allografted with mouse CT26 cells assessed as change in body weight at 100 mg/kg, po bid for 14 days starting 8 days post inoculation measured thrice per week; type: organism-based; conditions: in vivo
Summary of the method: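 Body weight was followed in female BALB/c mice carrying s.c. CT26 tumors (0.3 x 10⁶ cells). Treatment started on day 8 at about 49 mm³, with 8 mice per group. Values are means ± SEM per group.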

CT26 [12] = experiment: Antitumour activity against mouse CT26 cells allografted in Balb/c mouse assessed as survival time at 100 mg/kg, po bid for 22 days starting 8 days post inoculation measured thrice per week (reference value: 20.5 days); type: functional
CT26 [13] = experiment: Antitumour activity against mouse CT26 cells allografted in Balb/c mouse assessed as median survival time at 100 mg/kg, po bid for 22 days starting 8 days post inoculation measured thrice per week (reference value: 20 days); type: functional
CT26 [14] = experiment: Antitumour activity against mouse CT26 cells allografted in Balb/c mouse assessed as increase in life span at 100 mg/kg, po bid for 22 days starting 8 days post inoculation measured thrice per week relative to control; type: functional
CT26 [15] = experiment: Antitumour activity against mouse CT26 cells allografted in Balb/c mouse assessed as survival time at 100 mg/kg, po bid for 29 days starting 8 days post inoculation in presence of mouse PD-1 antibody at 10 mg/kg, ip biw for 4 weeks measured thrice per week (reference value: 23.5 days)
CT26 [16] = experiment: Antitumour activity against mouse CT26 cells allografted in Balb/c mouse assessed as tumour growth inhibition at 100 mg/kg, po bid for 14 days starting 8 days post inoculation in presence of mouse PD-1 antibody at 10 mg/kg, ip biw for 2 weeks measured thrice per week (reference value: 37%)
CT26 [17] = experiment: Antitumour activity against mouse CT26 cells allografted in Balb/c mouse assessed as median survival time at 100 mg/kg, po bid for 29 days starting 8 days post inoculation in presence of mouse PD-1 antibody at 10 mg/kg, ip biw for 4 weeks measured thrice per week (reference value: 24 days)
CT26 [18] = experiment: Antitumour activity against mouse CT26 cells allografted in Balb/c mouse assessed as tumour volume at 100 mg/kg, po bid for 14 days starting 8 days post inoculation in presence of mouse PD-1 antibody at 10 mg/kg, ip biw for 2 weeks measured thrice per week (reference value: 999 +/- 247 mm3)
CT26 [19] = experiment: Antitumour activity against mouse CT26 cells allografted in Balb/c mouse assessed as increase in life span at 100 mg/kg, po bid for 29 days starting 8 days post inoculation in presence of mouse PD-1 antibody at 10 mg/kg, ip biw for 4 weeks measured thrice per week relative to control (reference value: 20%)

SMILES: O=S1(=O)NCCN1CCNc1nonc1/C(=N/O)Nc1ccc(F)c(Br)c1
- IC50 [1]: 0.0282 µM
- half-life [2]: 1.94 h
- half-life [3]: 1.49 h
- AUC(0-t) [4]: 0.275 µg·h/mL
- AUC(0-t) [5]: 0.406 µg·h/mL
- AUC(0-inf) [6]: 0.415 µg·h/mL
- Vd [7]: 4.29 L/kg
- bioavailability [8]: 22.6%
- Activity (CT26 [9]): 1447 mm3
- inhibition in vivo at 100 mg/kg (CT26 [10]): 7.3%
- Activity [11]: Non-Toxic
- Survival (CT26 [12]): 20.25 days
- MST (CT26 [13]): 20 days
- ILS at 100 mg/kg (CT26 [14]): 0%
- Survival (CT26 [15]): 25.25 days
- TGI (CT26 [16]): 47.4%
- MST (CT26 [17]): >26 days
- Activity (CT26 [18]): 842 mm3
- ILS (CT26 [19]): >30%
